Assay results as given in ChEMBL document CHEMBL1154352, “Toll-like receptor 7 selective synthetic oligoribonucleotide agonists: synthesis and structure-activity relationship studies” (J Med Chem, 2009).
The source made the active and inactive calls. The rule behind the calls is not given here.

Tests used:
[1] = target: T1, Toll-like receptor 9 (Mus musculus) (UniProt Q9EQU3); assay: Activation of mouse TLR9 expressed in HEK293 assessed as induction of NF-kappaB activity reporter gene assay; assay type: cell-based
T1 sequence (whole entry): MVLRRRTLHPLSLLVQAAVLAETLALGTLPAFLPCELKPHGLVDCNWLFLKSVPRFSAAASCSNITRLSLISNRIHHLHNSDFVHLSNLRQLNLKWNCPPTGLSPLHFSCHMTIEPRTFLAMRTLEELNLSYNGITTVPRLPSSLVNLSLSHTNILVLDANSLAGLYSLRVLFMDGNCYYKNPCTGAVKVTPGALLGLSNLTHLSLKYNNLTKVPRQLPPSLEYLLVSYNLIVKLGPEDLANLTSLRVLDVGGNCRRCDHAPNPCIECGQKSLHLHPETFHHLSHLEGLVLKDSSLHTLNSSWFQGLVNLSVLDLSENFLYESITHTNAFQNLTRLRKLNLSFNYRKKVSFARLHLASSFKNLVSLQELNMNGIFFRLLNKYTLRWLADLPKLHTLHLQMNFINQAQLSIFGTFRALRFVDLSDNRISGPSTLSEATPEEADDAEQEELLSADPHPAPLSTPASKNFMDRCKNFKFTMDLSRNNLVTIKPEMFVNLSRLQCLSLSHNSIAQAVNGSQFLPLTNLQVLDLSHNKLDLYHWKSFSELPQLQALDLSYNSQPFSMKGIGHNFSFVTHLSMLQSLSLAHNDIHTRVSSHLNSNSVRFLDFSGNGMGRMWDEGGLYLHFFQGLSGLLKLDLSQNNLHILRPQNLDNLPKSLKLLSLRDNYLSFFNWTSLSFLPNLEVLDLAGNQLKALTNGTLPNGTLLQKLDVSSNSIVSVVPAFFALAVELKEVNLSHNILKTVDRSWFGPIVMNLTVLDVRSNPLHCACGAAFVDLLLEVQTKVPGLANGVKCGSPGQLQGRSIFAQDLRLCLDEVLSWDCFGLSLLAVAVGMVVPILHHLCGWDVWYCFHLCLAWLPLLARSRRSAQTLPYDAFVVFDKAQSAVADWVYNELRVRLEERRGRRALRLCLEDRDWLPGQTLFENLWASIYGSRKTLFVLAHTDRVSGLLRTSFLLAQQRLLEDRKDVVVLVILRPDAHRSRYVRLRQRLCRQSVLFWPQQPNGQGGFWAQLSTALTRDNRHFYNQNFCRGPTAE

PBMC [2] = assay: Immunomodulatory activity in human PBMC assessed as induction of IL12 at 100 ug/ml after 24 hrs; assay type: functional, cell-based
Procedure, shortened: (§1)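 Human PBMCs plated at 5 × 10^6 cells/mL; compounds dissolved in PBS added at various concentrations, 37 °C for 24 h. Supernatant cytokines/chemokines quantified with human Luminex multiplex kit.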

Splenocyte [3] = assay: Immunomodulatory activity in C57BL/6 mouse splenocytes bearing TLR7 receptor assessed as IL12 release at 100 ug/ml after 24 hrs by ELISA; assay type: functional, cell-based
Procedure, shortened: (§2)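 C57BL/6 splenocytes in RPMI 1640 with 10% FBS, penicillin/streptomycin, 2 mM L-glutamine, plated at 5 × 10^6 cells/mL; compounds in PBS added, 37 °C for 24 h. Supernatant IL-12 and IL-6 by ELISA; representative of three independent experiments.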

PBMC [4] = assay: Immunomodulatory activity in human PBMC assessed as induction of TNFalpha at 100 ug/ml after 24 hrs; assay type: functional, cell-based; procedure, shortened: as §1
PBMC [5] = assay: Immunomodulatory activity in human PBMC assessed as induction of IFN-alpha at 100 ug/ml after 24 hrs
Homo sapiens = species on record: Homo sapiens; assay: Ratio of human TLR7 activity to human TLR8 activity
Procedure, shortened: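 TLR7/TLR8 ratio computed from fold NF-κB (SEAP reporter) activation in HEK293 cells stably expressing human TLR7 versus TLR8, compounds at 50 μg/mL, 18 h exposure; representative of three independent experiments.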

Splenocyte [6] = assay: Immunomodulatory activity in C57BL/6 mouse splenocytes bearing TLR7 receptor assessed as IL6 release at 100 ug/ml after 24 hrs by ELISA; assay type: functional, cell-based; procedure, shortened: as §2
[7] = target: T2, Toll-like receptor 7 (Homo sapiens) (UniProt Q9NYK1); assay: Activation of human TLR7 expressed in HEK293XL assessed as fold induction of NF-kappaB activity at 50 ug/ml after 18 hrs by reporter gene assay relative to control
T2 sequence (whole entry): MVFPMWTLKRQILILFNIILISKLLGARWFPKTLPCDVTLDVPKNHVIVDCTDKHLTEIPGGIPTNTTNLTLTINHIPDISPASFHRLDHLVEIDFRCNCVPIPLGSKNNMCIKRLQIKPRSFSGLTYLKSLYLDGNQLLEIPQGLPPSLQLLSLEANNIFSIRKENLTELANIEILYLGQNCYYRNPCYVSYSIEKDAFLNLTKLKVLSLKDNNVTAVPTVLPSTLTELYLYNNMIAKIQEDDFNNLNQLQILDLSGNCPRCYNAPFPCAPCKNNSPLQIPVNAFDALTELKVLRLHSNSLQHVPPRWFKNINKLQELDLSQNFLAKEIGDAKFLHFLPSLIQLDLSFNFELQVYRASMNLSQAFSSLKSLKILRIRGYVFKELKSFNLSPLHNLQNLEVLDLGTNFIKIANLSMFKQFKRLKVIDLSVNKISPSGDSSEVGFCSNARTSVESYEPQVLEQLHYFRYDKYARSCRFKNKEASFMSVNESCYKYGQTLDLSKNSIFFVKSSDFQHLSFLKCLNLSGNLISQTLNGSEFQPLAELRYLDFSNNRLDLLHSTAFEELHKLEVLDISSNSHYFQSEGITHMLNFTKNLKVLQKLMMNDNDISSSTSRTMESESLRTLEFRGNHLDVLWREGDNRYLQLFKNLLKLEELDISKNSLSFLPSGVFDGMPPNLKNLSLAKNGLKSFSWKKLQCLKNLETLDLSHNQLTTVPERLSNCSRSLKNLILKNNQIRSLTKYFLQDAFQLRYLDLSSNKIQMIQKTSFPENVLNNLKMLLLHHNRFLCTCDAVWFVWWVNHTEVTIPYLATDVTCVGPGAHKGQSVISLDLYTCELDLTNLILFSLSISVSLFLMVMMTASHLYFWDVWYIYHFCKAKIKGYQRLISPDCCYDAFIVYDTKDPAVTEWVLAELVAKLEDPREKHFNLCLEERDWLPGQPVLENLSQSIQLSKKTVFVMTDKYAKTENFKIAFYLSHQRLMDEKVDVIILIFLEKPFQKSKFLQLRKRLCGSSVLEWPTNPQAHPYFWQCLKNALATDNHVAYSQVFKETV
Procedure, shortened: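 HEK293 cells stably expressing human TLR7 or TLR8, transiently transfected with SEAP reporter plasmid; medium replaced, SIMRA compounds added, 18 h incubation. Supernatant SEAP measured by QuantiBlue; expressed as fold increase in NF-κB activity over PBS control. Tabulated data at 50 μg/mL, representative of three independent experiments.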

With Nc1ccn([C@@H]2O[C@H](COP(=O)(S)O[C@H]3[C@@H](O)[C@H](n4cnc5c(N)ncnc54)O[C@@H]3CO)[C@@H](OP(=O)(S)OC[C@H]3O[C@@H](n4ccc5c(=O)[nH]c(N)nc54)[C@H](O)[C@@H]3OP(=O)(S)OC[C@H]3O[C@@H](n4ccc(N)nc4=O)[C@H](O)[C@@H]3OP(=O)(S)OC[C@H]3O[C@@H](n4ccc(=O)[nH]c4=O)[C@H](O)[C@@H]3OP(=O)(S)OC[C@H]3O[C@@H](n4ccc5c(=O)[nH]c(N)nc54)[C@H](O)[C@@H]3OP(=O)(S)OC[C@H]3O[C@@H](n4cnc5c(N)ncnc54)[C@H](O)[C@@H]3OP(=O)(S)OC[C@H]3O[C@@H](n4ccc5c(=O)[nH]c(N)nc54)[C@H](O)[C@@H]3OP(=O)(S)OC[C@H]3O[C@@H](n4ccc(N)nc4=O)[C@H](O)[C@@H]3OP(=O)(S)OC[C@H]3O[C@@H](n4ccc(=O)[nH]c4=O)[C@H](O)[C@@H]3OP(=O)(S)OC[C@H]3O[C@@H](n4ccc(=O)[nH]c4=O)[C@H](O)[C@@H]3OP(=O)(S)OCC(O)COP(=O)(S)O[C@H]3[C@@H](O)[C@H](n4ccc(=O)[nH]c4=O)O[C@@H]3COP(=O)(S)O[C@H]3[C@@H](O)[C@H](n4ccc(=O)[nH]c4=O)O[C@@H]3COP(=O)(S)O[C@H]3[C@@H](O)[C@H](n4ccc(N)nc4=O)O[C@@H]3COP(=O)(S)O[C@H]3[C@@H](O)[C@H](n4ccc5c(=O)[nH]c(N)nc54)O[C@@H]3COP(=O)(S)O[C@H]3[C@@H](O)[C@H](n4cnc5c(N)nc(N)nc54)O[C@@H]3COP(=O)(S)O[C@H]3[C@@H](O)[C@H](n4ccc5c(=O)[nH]c(N)nc54)O[C@@H]3COP(=O)(S)O[C@H]3[C@@H](O)[C@H](n4ccc(=O)[nH]c4=O)O[C@@H]3COP(=O)(S)O[C@H]3[C@@H](O)[C@H](n4ccc(N)nc4=O)O[C@@H]3COP(=O)(S)O[C@H]3[C@@H](O)[C@H](n4ccc5c(=O)[nH]c(N)nc54)O[C@@H]3COP(=O)(S)O[C@H]3[C@@H](O)[C@H](n4ccc(N)nc4=O)O[C@@H]3COP(=O)(S)O[C@H]3[C@@H](O)[C@H](n4cnc5c(N)ncnc54)O[C@@H]3CO)[C@H]2O)c(=O)n1 (stereo partly specified) as the compound, how does the Activity [1] read?
The Activity was “inactive”.

What about the Activity (PBMC [2]) of the same compound?
Its Activity is 2240 pg/mL.

What about the Activity (Splenocyte [3]) of the same compound?
Its Activity is “Active”.

And the Activity (PBMC [4])?
The Activity was 1410 pg/mL.

And the IFN-alpha (PBMC [5])?
The IFN-alpha was 188 pg/mL.

What about the Ratio (Homo sapiens) of the same compound?
Its Ratio is 29.6.

And the Activity (Splenocyte [6])?
Its Activity is “Active”.

What about the fold change (FC) [7] of the same compound?
The fold change (FC) was 26.6.

With Nc1ccn([C@@H]2O[C@H](COP(=O)(S)O[C@H]3[C@@H](O)[C@H](n4cnc5c(N)ncnc54)O[C@@H]3CO)[C@@H](OP(=O)(S)OC[C@H]3O[C@@H](n4ccc(=O)[nH]c4=O)[C@H](O)[C@@H]3OP(=O)(S)OC[C@H]3O[C@@H](n4ccc5c(=O)[nH]c(N)nc54)[C@H](O)[C@@H]3OP(=O)(S)OC[C@H]3O[C@@H](n4ccc(N)nc4=O)[C@H](O)[C@@H]3OP(=O)(S)OC[C@H]3O[C@@H](n4ccc5c(=O)[nH]c(N)nc54)[C@H](O)[C@@H]3OP(=O)(S)OC[C@H]3O[C@@H](n4cnc5c(N)ncnc54)[C@H](O)[C@@H]3OP(=O)(S)OC[C@H]3O[C@@H](n4ccc5c(=O)[nH]c(N)nc54)[C@H](O)[C@@H]3OP(=O)(S)OC[C@H]3O[C@@H](n4ccc(N)nc4=O)[C@H](O)[C@@H]3OP(=O)(S)OC[C@H]3O[C@@H](n4ccc(=O)[nH]c4=O)[C@H](O)[C@@H]3OP(=O)(S)OC[C@H]3O[C@@H](n4ccc(=O)[nH]c4=O)[C@H](O)[C@@H]3OP(=O)(S)OCC(O)COP(=O)(S)O[C@H]3[C@@H](O)[C@H](n4ccc(=O)[nH]c4=O)O[C@@H]3COP(=O)(S)O[C@H]3[C@@H](O)[C@H](n4ccc(=O)[nH]c4=O)O[C@@H]3COP(=O)(S)O[C@H]3[C@@H](O)[C@H](n4ccc(N)nc4=O)O[C@@H]3COP(=O)(S)O[C@H]3[C@@H](O)[C@H](n4ccc5c(=O)[nH]c(N)nc54)O[C@@H]3COP(=O)(S)O[C@H]3[C@@H](O)[C@H](n4cnc5c(N)ncnc54)O[C@@H]3COP(=O)(S)O[C@H]3[C@@H](O)[C@H](n4ccc5c(=O)[nH]c(N)nc54)O[C@@H]3COP(=O)(S)O[C@H]3[C@@H](O)[C@H](n4ccc(N)nc4=O)O[C@@H]3COP(=O)(S)O[C@H]3[C@@H](O)[C@H](n4ccc5c(=O)[nH]c(N)nc54)O[C@@H]3COP(=O)(S)O[C@H]3[C@@H](O)[C@H](n4ccc(=O)[nH]c4=O)O[C@@H]3COP(=O)(S)O[C@H]3[C@@H](O)[C@H](n4ccc(N)nc4=O)O[C@@H]3COP(=O)(S)O[C@H]3[C@@H](O)[C@H](n4cnc5c(N)ncnc54)O[C@@H]3CO)[C@H]2O)c(=O)n1 (stereo partly specified) as the compound, how does the Activity [1] read?
The Activity was “inactive”.

What about the Activity (PBMC [2]) of the same compound?
Its Activity is 487 pg/mL.

And the Activity (Splenocyte [3])?
The Activity was “Active”.

What about the Activity (PBMC [4]) of the same compound?
Its Activity is 43.5 pg/mL.

What about the IFN-alpha (PBMC [5]) of the same compound?
The IFN-alpha was 131 pg/mL.

What about the Ratio (Homo sapiens) of the same compound?
The Ratio was 15.9.

What about the Activity (Splenocyte [6]) of the same compound?
The Activity was “Active”.

What about the fold change (FC) [7] of the same compound?
The fold change (FC) was 27.
